From PubChem
UPR CHOP act = activators of apoptotic arm of unfolded protein response (CHOP); CHO-CHOP luciferase reporter, UPR activation, luminescence; percent of tunicamycin response over DMSO baseline; activation, % at 10 µM; AID 449763; 330,000 compounds, 0.34% hits;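 active = at 10 µM dose, activation of 40% or more, normalized to positive control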
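Material: CHO-CHOP cells, stable luciferase reporter of PERK-eIF2a-CHOP signalling; quantity: 500 reporter cells seeded per well; buffer or medium: F12 medium containing 10% fetal bovine serum; compound: one dose, 10 µM in 0.5% DMSO; incubation: 6 h compound treatment, 37 °C; measured by: Steady-Glo luciferase luminescence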
CHOP inh = CHOP inhibition in unfolded protein response. CHO-K1 CHOP-promoter luciferase, tunicamycin-induced, 15-18 h. inhibition, % at 10 µM. 220,000 compounds, 3.8% hits. AID 2732;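 active = compounds that reduced the stress-induced luciferase reporter signal by more than about 70% of percent inhibition, limit read from the data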
XBP1 UPR activ = activators of adaptive arm of unfolded protein response (XBP1). CHO-XBP1 luciferase reporter, IRE1-XBP1 UPR activation, luminescence; percent of tunicamycin response, DMSO as zero. activation, % at 20 µM. 330,000 compounds, 0.33% hits. AID 463104;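 active = versus positive control, 20 µM dose yields 30% or more activation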
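Material: CHO-XBP1 cells stably carrying IRE1-XBP1-driven luciferase reporter / Amount: 1000 cells per well / Compound: 20 µM, 1% DMSO / Times: 6 h treatment, 37 °C / Detection: luciferase luminescence / Measure: % activation of reporter signal versus tunicamycin and DMSO controls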
A1 inh = inhibitors of the anti-apoptotic protein A1, read as caspase activation; MEF A1-2A-BIM cells, Caspase-Glo 3/7 luminescence, 3 h; percent of clofoctol response, vehicle zero; caspase activation, % (no concentration beside the values); 330,000 compounds, 0.066% hits; AID 2462;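 active = over half of replicate activation scores above 10%, or exactly half above 10 with the replicate mean above 10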
A number is an active result; 0 = inactive; - = no result given. The full list was thinned out, with hits kept by preference.

SMILES	UPR CHOP act	CHOP inh	XBP1 UPR activ	A1 inh
Cc1cc(=O)[nH]c(N=N/C(=N/Nc2ccc(O)cc2)c2ccccc2)n1	0	0	0	0
COc1nc(C)nc2c1sc(=S)n2C	0	71.0	0	0
COc1ccc(-c2nn(-c3ccccc3)cc2/C=C/C(=O)OCC(=O)Nc2ccccc2C#N)cc1	0	0	0	23.9
COc1ccc(Br)cc1[C@H]1[C@H]2C=CC[C@@H](C)[C@@H]2C(=O)N1Cc1ccccc1	0	75.0	0	-
O=C(Nc1ccccc1N1CCCCC1)c1cccs1	0	86	0	0
COc1ccc(Oc2cn[nH]c2-c2ccc(OCC(=O)NN)cc2O)cc1	0	-	0	0
Cc1c(Cl)cccc1NC(=O)CNC(=O)c1ccc(F)cc1	0	0	0	0
Cc1ccc2nc(-c3ccncc3)c(Nc3ccccc3)n2c1	0	0	0	0
COc1cccc(NC(=O)c2cc3cccc(OC)c3o/c2=N\O)c1	0	-	0	0
O=C(Nc1nnc(COc2ccccc2)s1)C1CCN(S(=O)(=O)c2ccc(Cl)cc2)CC1	0	80	0	0
O=C(c1ccc(Cl)cc1)c1cnc2ccccn12	0	0	0	0
Cn1c(=O)cc(SCC(=O)NCCC2=CCCCC2)c2cc(Cl)ccc21	0	93.1	0	0
COc1cccc(C2CC(=O)Nc3cc4c(cc32)CCC4)c1 (configuration not stated)	0	0	0	0
O=C(CNc1ccc2ccccc2c1)N/N=C/c1ccc([N+](=O)[O-])o1	0	99.4	0	0
COc1ccc(S(=O)(=O)n2cnc3cc(C)c(C)cc32)cc1C	0	70	0	0
CCN(CC)C(=O)c1ccc(COc2ccc(Cl)c(C)c2)o1	0	-	0	0
Cc1cc2cc(C(c3nnnn3CC3CCCO3)N3CCCc4ccccc43)c(=O)[nH]c2cc1C (configuration not stated)	-	0	-	-
COc1ccc(/C=N/N2CCN(c3ccccc3OC)CC2)cc1OC	0	0	0	0
Cc1ccc(OCc2ccc(C(=O)Nc3nc4ccccc4n3Cc3ccccc3)o2)c([N+](=O)[O-])c1	0	88	0	0
Cc1cc(NC(=O)CSc2nc(C(C)C)nc3sc(C)c(C)c23)no1	0	85	0	0
CCc1ccc(OCCCCN(C)Cc2ccccc2)cc1	0	-	0	0
COc1ccccc1C(=O)N(Cc1nc(-c2ccc(Cl)cc2)no1)C(C)C	0	75	0	0
CC(C)CSc1nc2c(c(=O)[nH]c(=O)n2C)n1CC(O)COc1cccc2ccccc12 (configuration not stated)	-	79.6	-	-
O=[N+]([O-])c1ccccc1NCCNS(=O)(=O)c1ccc(Cl)cc1	0	0	0	0
CCCCCCn1c(SCC(=O)Nc2cc(C)on2)nc2ccccc2c1=O	0	75	0	0
SMILES	UPR CHOP act	CHOP inh	XBP1 UPR activ	A1 inh
Cc1[nH]n(C(N)=S)c(=O)c1N=Nc1cccc([N+](=O)[O-])c1C	0	-	0	0
Cc1ccc(Nc2nc(-c3cccnc3)nc3ccccc23)cc1	0	0	0	0
COc1cnn(C(C)(C)C)c(=O)c1Cl	0	0	0	0
Cc1nc2ccccc2nc1OCC(=O)NCC(F)(F)F	0	0	0	0
COc1ccc(-c2nc(N)nc(C)c2Oc2ccccc2Br)c(O)c1	0	95.4	0	0
CCn1c(CNC(=O)c2ccccc2F)nnc1SCc1nc2ccccc2c(=O)[nH]1	0	0	0	0
O=C(NCCCN1CCOCC1)c1nn2c(C(F)(F)F)cc(-c3ccco3)nc2c1Cl	0	-	0	0
Cc1ccc(C(C)C)c(OCc2n[nH]c(=S)o2)c1	0	0	0	0
O=[N+]([O-])c1ccc2nc(-[n+]3c(-c4ccccc4)cc(-c4ccccc4)cc3-c3ccccc3)[nH]c2c1	0	0	0	0
N#Cc1nc(Cc2ccccc2)oc1NCc1cccnc1	0	0	0	0
Cc1cccc(C)c1OCCn1nc(C(=O)O)c2ccccc2c1=O	0	72	0	0
Cc1cc(Cl)c(S(N)(=O)=O)cc1OCC(=O)NC1CCCCC1	0	-	0	0
CCc1c(C)sc2nc(SCC(=O)Nc3cc(C)on3)n(CCOC)c(=O)c12	0	78	0	0
CCCOc1ccc(S(=O)(=O)NCCCN2CCOCC2)c2ccccc12	0	71.2	0	0
CCCCCn1c(Sc2ncccn2)nc2c1c(=O)[nH]c(=O)n2C	0	0	0	0
CC1(C)CC(=O)C(/C=N/c2ncccc2C(=O)O)=C(O)C1	0	78	0	0
O=C(NCc1ccc(/C=N\NC(=O)C(=O)Nc2ccccc2Br)o1)C(=O)Nc1ccccc1	0	-	0	11
O=C1Nc2ccc(S(=O)(=O)N3CCCC3)c3cccc1c23	0	0	0	0
C/C(=N\NC(=O)COc1ccc(C)cc1C(C)C)c1ccc(-n2ccnc2)cc1	0	93.0	0	0
Cc1ccccc1C(=O)Nc1ccccc1N1CCCCC1	0	88	0	0
CCN(CC)S(=O)(=O)c1ccc(C(=O)NCCN2C(=O)S/C(=C\c3cccnc3)C2=O)cc1	0	0	0	0
O=C(COc1ccc(Cl)cc1Cl)NCCCCc1ccccc1	0	85	0	0
C=CC[n+]1c(-c2ccc(OCC)cc2)csc1NNC(=O)Nc1ccccc1	0	72.5	0	0
CC(C)OC(=O)CSc1nnc2n1C(C)(C)Cc1ccccc1-2	0	0	0	0
CCOc1ccccc1NC(=O)c1nc(S(=O)(=O)Cc2cccc(C)c2)ncc1Cl	0	-	0	0
SMILES	UPR CHOP act	CHOP inh	XBP1 UPR activ	A1 inh
CN(c1ccc(C(=O)N2CCCCC2)cc1)S(C)(=O)=O	0	79.1	0	0
Cc1ccc(S(=O)(=O)/N=C2\C=C(Nc3ccc(O)cc3)C(=O)c3ccccc32)cc1	0	-	0	0
COc1ccc(N2CCN(CCNC(=O)Nc3ccc(C)c(Cl)c3)CC2)cc1	0	-	0	0
O=C(CSc1nc(-c2ccccc2)cs1)N1CCc2ccccc21	0	0	0	0
CCCCc1nc(Cl)c(C#N)c2c1CCCC2	0	87.5	0	0
COc1ccc(CCC(C)Nc2ccc(F)cc2)cc1 (configuration not stated)	0	88	0	0
COc1cccc(/C=N/NC(N)=S)c1OCc1cccc(Cl)c1	0	0	0	0
O=C(O)c1nn(CC(=O)N(C2CCCCC2)C2CCCCC2)c(=O)c2ccccc12	0	93	0	0
CCC1(CC)C(=O)C(C)(C)C(=O)OC1c1ccccn1 (configuration not stated)	0	0	0	0
Cn1nc(-c2ccccn2)nc2c(=O)n(C)c(=O)nc1-2	0	107	0	0
Cn1nc(-c2ccc(Cl)cc2)c2cc(C(=O)N3CCN(c4ccccn4)CC3)sc21	0	90	0	0
COc1ccc(OC)c(NC(=O)CSc2nc3ccccc3c3nc4ccccc4n23)c1	-	78	-	-
